In ChEMBL document CHEMBL3853294, “Design, synthesis and biological evaluation of novel HSP70 inhibitors: N, N'-disubstituted thiourea derivatives” (Eur J Med Chem, 2016):

How the values were obtained:
[1] = species: Homo sapiens; test: Inhibition of HSP70 in human BT/LapR1.0 cells assessed as potentiation of 1 uM of lapatinib-induced growth inhibition after 72 hrs by measuring coefficient of drug interaction by cell titer-glo based luminescence assay
[2] = tested on: BT-474; test: Potentiation of lapatinib-induced growth inhibition of human BT474 cells assessed as coefficient of drug interaction after 72 hrs by cell titer-glo based luminescence assay; type: functional
[3] = Growth inhibition of human BT474 cells at 10 uM after 72 hrs by cell titer-glo based luminescence assay; set-up: species or system BT-474; details: read-out: GI
How it was run: (§1)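 Cells were trypsinised and seeded at 5000 cells/well, then cultured 24 h at 37 °C. Compound was added at 10 µM, alone or with 1 µM lapatinib, and incubated 72 h at 37 °C. CellTiter-Glo reagent was added at a volume equal to the medium, followed by 3 min shaking and 10 min at room temperature. Luminescence (ATP) was read and normalised to the blank control group.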

[4] = tested on: BT-474; test: Potentiation of lapatinib-induced growth inhibition of human BT474 cells at 10 uM after 72 hrs by cell titer-glo based luminescence assay; type: functional; details: BT-474, 72 h, read-out: GI; how it was run: as §1
[5] = Growth inhibition of human BT/LapR1.0 cells at 10 uM after 72 hrs by cell titer-glo based luminescence assay; details: read-out: GI; how it was run: as §1
[6] = species: Homo sapiens; test: Inhibition of HSP70 in human BT/LapR1.0 cells assessed as potentiation of 1 uM of lapatinib-induced growth inhibition at 10 uM after 72 hrs by cell titer-glo based luminescence assay; how it was run: as §1
[7] = target: Chaperone protein DnaK (Escherichia coli) (UniProt P0A6Y8); test: Inhibition of Escherichia coli DnaK ATPase activity at 200 uM incubated on shaker for 10 mins followed by 30 mins incubation by malachite green reagent based colorimetric assay

| SMILES | inhibition [7] | Activity [1] | Activity [2] | inhibition at 72 h, 10 µM [3] | inhibition of growth at 10 µM [4] | inhibition at 72 h, 10 µM [5] | growth inhibition (GI) [6] |
| --- | --- | --- | --- | --- | --- | --- | --- |
| COc1cc(/C=C/C(=O)NC(NC(=S)NC2CCCCC2)C(C)C)cc(OC)c1OC (centres undefined) | < 20% | 0.8 | 0.82 | 15.3% | 82.2% | 22.6% | 45.7% |
| COc1cc(/C=C/C(=O)NC(NC(=S)Nc2ccccc2)C(C)(C)C)cc(OC)c1OC (centres undefined) | < 20% | < 1 | <1 | 2.2% | 83.2% | 2.9% | 48.8% |
| COc1cc(/C=C/C(=O)NC(NC(=S)Nc2cccnc2)C2CC2)cc(OC)c1OC (centres undefined) | < 20% | < 1 | <1 | 8.6% | 85.2% | 12.3% | 55.7% |
| COc1cc(/C=C/C(=O)NC(CC(C)C)NC(=S)Nc2ccccn2)cc(OC)c1OC (centres undefined) | < 20% | < 1 | <1 | 24.9% | 87.8% | 38.7% | 61% |
| COc1cc(/C=C/C(=O)NC(NC(=S)Nc2ccccc2)C2CC2)cc(OC)c1OC (centres undefined) | 50.5% | < 1 | <1 | 12.2% | 85.2% | 13.7% | 56% |
| COc1cc(/C=C/C(=O)NC(CC(C)(C)C)NC(=S)Nc2cccnc2)cc(OC)c1OC (centres undefined) | 47.1% | < 1 | 0.81 | 22.1% | 89.9% | 19.3% | 59.9% |
| COc1cc(/C=C/C(=O)NC(CC(C)C)NC(=S)Nc2cccnc2)cc(OC)c1OC (centres undefined) | 38.5% | < 1 | <1 | 9.2% | 79.1% | 10.5% | 54.2% |
| COc1cc(/C=C/C(=O)NC(NC(=O)Nc2ccccn2)C(C)C)cc(OC)c1OC (centres undefined) | < 20% | < 1 | <1 | 12.4% | 86.2% | 18.2% | 57.6% |
| CC(C)CC(NC(=O)/C=C/c1ccccc1)NC(=S)NC1CCCCC1 (centres undefined) | 58.4% | < 1 | 0.77 | 13.5% | 84% | 19.8% | 33.4% |
| COc1ccc(NC(=S)NC(NC(=O)/C=C/c2cc(OC)c(OC)c(OC)c2)C(C)C)cc1 (centres undefined) | < 20% | < 1 | <1 | 11.5% | 78.5% | 15.4% | 23.4% |
| COc1cc(/C=C/C(=O)NC(NC(=O)Nc2ccccc2)C(C)C)cc(OC)c1OC (centres undefined) |  | < 1 | <1 | 4.8% | 79.1% | 11.4% | 32.8% |
| COc1cc(/C=C/C(=O)NC(NC(=S)Nc2ccccc2C)C2CC2)cc(OC)c1OC (centres undefined) | < 20% | 0.79 | <1 | 44% | 87.4% | 6.8% | 44.2% |
| COc1cc(/C=C/C(=O)NC(NC(=S)Nc2cccnc2)C(C)(C)C)cc(OC)c1OC (centres undefined) | < 20% | < 1 | <1 | 10.3% | 84.7% | 16% | 56% |
| COc1cc(/C=C/C(=O)NC(CC(C)(C)C)NC(=S)Nc2ccccc2)cc(OC)c1OC (centres undefined) | 44.1% | < 1 | 0.65 | 19% | 90.9% | 40.9% | 62.3% |
| COc1cc(/C=C/C(=O)NC(CC(C)C)NC(=S)Nc2ccccc2)cc(OC)c1OC (centres undefined) | 50.4% | < 1 | <1 | 7.3% | 76.6% | 9.4% | 42.2% |
| COc1cc(/C=C/C(=O)NC(CC(C)C)NC(=S)NC2CCCCC2)cc(OC)c1OC (centres undefined) | 46.2% | < 1 | 0.73 | 16.5% | 83.4% | 38.8% | 48.1% |

Now from value to compound, other results behind:

| inhibition [7] | SMILES | Activity [1] | Activity [2] | inhibition at 72 h, 10 µM [3] | inhibition of growth at 10 µM [4] | inhibition at 72 h, 10 µM [5] | growth inhibition (GI) [6] |
| --- | --- | --- | --- | --- | --- | --- | --- |
| 41% | Cc1ccccc1NC(=S)NC(CC(C)(C)C)NC(=O)/C=C/c1ccccc1 (centres undefined) | 0.79 | 0.74 | 18.2% | 84.2% | 18.9% | 41% |
| 50.5% | COc1cc(/C=C/C(=O)NC(NC(=S)Nc2ccccc2C)C(C)(C)C)cc(OC)c1OC (centres undefined) | < 1 | <1 | 8.2% | 81.4% | 9.9% | 30.1% |
| 65.4% | Cc1ccccc1NC(=S)NC(NC(=O)/C=C/c1ccccc1)C1CC1 (centres undefined) | < 1 | <1 | 6% | 78.6% | 8.7% | 20% |
| < 20% | CC(C)(C)C(NC(=O)/C=C/c1ccccc1)NC(=S)Nc1ccccc1 (centres undefined) | < 1 | 0.85 | 9.6% | 83.5% | 11.4% | 33% |
| < 20% | O=C(/C=C/c1ccccc1)NC(NC(=S)Nc1ccccc1)C1CC1 (centres undefined) | < 1 | <1 | 3.8% | 81.4% | 8.7% | 27.8% |
| < 20% | Cc1ccccc1NC(=S)NC(NC(=O)/C=C/c1ccccc1)C(C)(C)C (centres undefined) | < 1 | <1 | 7% | 78.7% | 9.7% | 20.5% |
| < 20% | CC(C)CC(NC(=O)/C=C/c1ccccc1)NC(=S)Nc1ccccc1 (centres undefined) | < 1 | 0.86 | 17.7% | 85% | 13.6% | 36.9% |
| < 20% | CC(C)(C)CC(NC(=O)/C=C/c1ccccc1)NC(=S)Nc1ccccc1 (centres undefined) | < 1 | 0.79 | 11.3% | 84.9% | 34.6% | 53% |
| < 20% | CC(C)(C)C(NC(=O)/C=C/c1ccccc1)NC(=S)NC1CCCCC1 (centres undefined) | < 1 | 0.77 | 13% | 85.2% | 34.3% | 47.2% |
